Data on 2 molecules can be found in ChEMBL document CHEMBL1933027, “Time-dependent botulinum neurotoxin serotype A metalloprotease inhibitors” (Bioorg Med Chem, 2011).

Experiment [1] deals with Botulinum neurotoxin type A (Clostridium botulinum) (UniProt P0DPI0). Kind of experiment: Inhibition of Clostridium botulinum BoNT/A light chain-mediated SNAP-25 substrate cleavage preincubated for 15 mins in presence of cysteine before substrate addition by FRET assay. Summed up:
(§1)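 The potential inactivator (2.5 or 5 mM) was preincubated with compound in the assay mixture for 15 min at 37 °C. 17-mer SNAP-25 substrate and BoNT/A LC were then added, and activity was read in the FRET assay (37 °C, 40 min, ex 398/em 485 nm).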

The target in experiment [2] is T1, Interstitial collagenase (Homo sapiens, UniProt P03956).
T1 sequence (P03956 whole entry): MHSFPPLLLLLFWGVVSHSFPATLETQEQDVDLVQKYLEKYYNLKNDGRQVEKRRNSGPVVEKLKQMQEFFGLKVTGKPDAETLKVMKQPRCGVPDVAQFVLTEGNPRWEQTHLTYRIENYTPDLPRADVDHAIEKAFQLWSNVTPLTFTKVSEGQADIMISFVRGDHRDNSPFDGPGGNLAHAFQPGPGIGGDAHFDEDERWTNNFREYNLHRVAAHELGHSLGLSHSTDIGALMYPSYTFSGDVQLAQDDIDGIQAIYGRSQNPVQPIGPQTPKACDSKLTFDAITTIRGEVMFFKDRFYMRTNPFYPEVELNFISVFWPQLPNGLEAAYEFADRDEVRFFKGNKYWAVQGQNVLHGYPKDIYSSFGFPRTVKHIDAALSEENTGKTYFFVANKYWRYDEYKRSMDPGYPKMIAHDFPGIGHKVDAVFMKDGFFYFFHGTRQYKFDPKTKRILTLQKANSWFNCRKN
Kind of experiment: Inhibition of human MMP1.

The target in experiment [3] is T2, Botulinum neurotoxin type B (Clostridium botulinum, UniProt P10844).
T2 sequence (P10844 whole entry): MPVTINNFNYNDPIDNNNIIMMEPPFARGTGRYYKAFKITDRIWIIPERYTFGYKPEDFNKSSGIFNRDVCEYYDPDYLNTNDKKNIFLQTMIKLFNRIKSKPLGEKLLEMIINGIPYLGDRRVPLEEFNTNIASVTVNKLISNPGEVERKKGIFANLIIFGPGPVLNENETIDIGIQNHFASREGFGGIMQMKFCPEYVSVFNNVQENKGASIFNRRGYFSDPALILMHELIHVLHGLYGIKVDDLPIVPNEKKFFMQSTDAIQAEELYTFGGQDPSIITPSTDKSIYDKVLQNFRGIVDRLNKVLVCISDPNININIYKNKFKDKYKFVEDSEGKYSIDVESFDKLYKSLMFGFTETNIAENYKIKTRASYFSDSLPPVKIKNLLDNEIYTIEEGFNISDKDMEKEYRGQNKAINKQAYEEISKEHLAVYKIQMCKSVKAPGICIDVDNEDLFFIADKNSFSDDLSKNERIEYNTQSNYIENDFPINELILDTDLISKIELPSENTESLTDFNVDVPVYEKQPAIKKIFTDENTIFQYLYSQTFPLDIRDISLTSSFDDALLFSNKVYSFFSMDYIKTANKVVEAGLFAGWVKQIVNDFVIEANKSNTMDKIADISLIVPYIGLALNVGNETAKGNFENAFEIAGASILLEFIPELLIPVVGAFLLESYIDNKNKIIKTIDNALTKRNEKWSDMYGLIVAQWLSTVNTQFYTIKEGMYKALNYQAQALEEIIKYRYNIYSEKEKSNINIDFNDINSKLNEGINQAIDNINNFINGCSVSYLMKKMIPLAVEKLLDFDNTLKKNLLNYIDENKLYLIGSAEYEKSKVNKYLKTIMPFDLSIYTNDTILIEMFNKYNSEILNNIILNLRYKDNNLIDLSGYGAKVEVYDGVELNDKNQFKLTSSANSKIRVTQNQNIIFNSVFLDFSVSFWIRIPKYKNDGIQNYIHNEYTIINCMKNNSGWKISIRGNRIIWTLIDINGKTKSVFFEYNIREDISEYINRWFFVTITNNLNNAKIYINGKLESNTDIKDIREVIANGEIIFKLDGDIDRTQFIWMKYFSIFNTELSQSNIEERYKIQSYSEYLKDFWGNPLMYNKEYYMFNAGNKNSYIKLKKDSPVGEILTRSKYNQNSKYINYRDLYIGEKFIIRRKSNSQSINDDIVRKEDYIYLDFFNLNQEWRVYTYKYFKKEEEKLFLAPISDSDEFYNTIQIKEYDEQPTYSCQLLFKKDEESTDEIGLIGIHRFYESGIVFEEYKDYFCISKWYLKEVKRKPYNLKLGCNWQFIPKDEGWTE
Kind of experiment: Inhibition of Clostridium botulinum BoNT/B light chain after 40 mins by FRET-based assay.

The target in experiment [4] is Botulinum neurotoxin type A (Clostridium botulinum) (UniProt P0DPI0). Put plainly: Inhibition of Clostridium botulinum BoNT/A light chain-mediated SNAP-25 substrate cleavage preincubated for 15 mins in presence of glutathione before substrate addition by FRET assay. Summed up:
as §1

In experiment [5] the target is T3, Botulinum neurotoxin type A (Clostridium botulinum, UniProt P0DPI0). Kind of experiment: Inhibition of Clostridium botulinum BoNT/A light chain-mediated SNAP-25 substrate cleavage after 40 mins by FRET assay. Summed up:
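Recombinant BoNT/A LC at 2 nM was incubated with 20 μM SNAP-25 peptide (AA 187–203, DnpK/daciaC-labelled) for 40 min at 37 °C. Cleaved-substrate fluorescence was read at 485 nm with excitation at 398 nm. IC50 is the compound concentration giving 50% inhibition, averaged over two experiments.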

The target in experiment [6] is T3, Botulinum neurotoxin type A. Put plainly: Inhibition of Clostridium botulinum BoNT/A light chain after 40 mins by HPLC assay. In short, it runs like this: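 Incubation was at 37 °C for 40 min with 6 nM BoNT/A LC and 60 μM 17-mer SNAPtide substrate. Samples were separated by reverse-phase C18 HPLC, effluent was monitored at 365 nm, and peaks were quantified by integration.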

In experiment [7] the target is Botulinum neurotoxin type A (Clostridium botulinum) (UniProt P0DPI0). Put plainly: Inhibition of clostridium botulinum BoNT/A light chain assessed as residual activity using SNAP-25 as substrate at 50 uM after 90 mins measured after dialysis by FRET-based assay relative to 6-(4,5-dihydro-1H-imidazol-2-yl)-2-(4-(4-(4,5-dihydro-1H-imidazol-2-yl)phenoxy)phenyl)-1H-indole. In short, it runs like this:
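BoNT/A LC was co-incubated with inhibitor or a DMSO-equivalent control at 37 °C for 90 min. Samples were then dialysed (3,500 MWCO) against 20 mM HEPES pH 7.4, 10% glycerol, 0.05% Tween-20 for 20–24 h at 2–8 °C. Remaining activity was measured by the standard FRET assay.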

Experiment [8] has the same target. Put plainly: Inhibition of Clostridium botulinum BoNT/A light chain-mediated SNAP-25 substrate cleavage preincubated for 15 mins in presence of zinc ion before substrate addition by FRET assay. In short, it runs like this: as §1
Experiment [9] concerns the target 72 kDa type IV collagenase (Homo sapiens, UniProt P08253). Put plainly: Inhibition of human MMP2.

Active and inactive are the calls of the source. No cut-off for these calls is given here.

Sequence of Botulinum neurotoxin type A (Clostridium botulinum) (P0DPI0 2-448 limits assumed): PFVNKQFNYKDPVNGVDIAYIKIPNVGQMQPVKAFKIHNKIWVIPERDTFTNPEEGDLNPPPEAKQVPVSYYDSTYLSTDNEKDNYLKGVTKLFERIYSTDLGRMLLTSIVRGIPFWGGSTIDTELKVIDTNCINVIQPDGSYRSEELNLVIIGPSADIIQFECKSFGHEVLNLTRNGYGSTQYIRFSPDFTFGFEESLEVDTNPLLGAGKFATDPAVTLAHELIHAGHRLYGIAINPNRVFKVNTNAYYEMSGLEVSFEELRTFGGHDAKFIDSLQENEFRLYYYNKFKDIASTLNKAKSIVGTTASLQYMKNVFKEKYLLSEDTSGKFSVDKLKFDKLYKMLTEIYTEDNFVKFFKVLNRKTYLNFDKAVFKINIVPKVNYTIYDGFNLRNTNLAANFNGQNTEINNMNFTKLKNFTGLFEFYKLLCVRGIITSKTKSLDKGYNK
T3 sequence (P0DPI0 2-448 limits assumed): as above
Sequence of 72 kDa type IV collagenase (P08253 whole entry): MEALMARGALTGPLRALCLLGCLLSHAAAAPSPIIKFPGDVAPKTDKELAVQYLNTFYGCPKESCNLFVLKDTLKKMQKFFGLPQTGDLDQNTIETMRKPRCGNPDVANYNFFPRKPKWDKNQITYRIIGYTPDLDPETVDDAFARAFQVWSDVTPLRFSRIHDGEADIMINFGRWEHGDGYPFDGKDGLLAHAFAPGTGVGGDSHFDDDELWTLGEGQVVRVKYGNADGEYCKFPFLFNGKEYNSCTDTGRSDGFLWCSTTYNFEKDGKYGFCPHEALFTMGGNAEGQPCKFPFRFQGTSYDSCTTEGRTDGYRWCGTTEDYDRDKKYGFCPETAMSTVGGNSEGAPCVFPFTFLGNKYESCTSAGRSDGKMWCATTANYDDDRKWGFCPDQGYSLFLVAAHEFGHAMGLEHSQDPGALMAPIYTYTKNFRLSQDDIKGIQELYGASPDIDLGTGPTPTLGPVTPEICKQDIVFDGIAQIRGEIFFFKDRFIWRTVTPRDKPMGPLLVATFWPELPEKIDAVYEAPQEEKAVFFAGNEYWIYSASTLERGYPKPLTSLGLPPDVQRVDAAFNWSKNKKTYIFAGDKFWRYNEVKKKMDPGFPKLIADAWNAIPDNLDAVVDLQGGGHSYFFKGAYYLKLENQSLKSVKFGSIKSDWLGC

Turning to `N#C/C(=C\c1ccc(-c2cccs2)s1)c1nc2ccccc2[nH]1`, the inhibition result in experiment [1], in [4] and in experiment [8] was “Active” each time. Also, the IC50 is above 100 µM in experiment [2]; above 100 µM in experiment [3]; 26 µM in [5]; 29 µM in experiment [6]; above 100 µM in [9]. Moreover, the Ratio in experiment [7] worked out at 1.13.
With `COc1ccc(/C=C(\C#N)c2nc3ccccc3[nH]2)cc1I`, the inhibition entry in experiment [1] and in [4] was “inactive” throughout. Besides, the IC50 was above 100 µM in [2]; above 100 µM in experiment [3]; 7.2 µM in experiment [5]; 10 µM in [6]; above 100 µM in [9]. The Ratio in experiment [7] is 0.99. Besides, in experiment [8], the inhibition entry was “Active”.

For orientation: IC50 means the point on the concentration scale where inhibition reaches its midpoint. Higher therefore signals weaker potency in that assay.
